Results gathered from unrelated publications.
Lines come from different studies, so protocols differ.
Target: Tyrosine-protein kinase Fer (FER, Homo sapiens, UniProt P16591)

SMILES | assay | conditions | remaining binding
Nc1ncc2c(n1)-c1c([nH]c3ccc(C#CC4CC4)cc13)CCCC2 | binding, competition with immobilised ligand | 1 µM | 100%
c1cnn2ncc(-c3ccnc(N4CCC45COC5)n3)c2c1 | binding | 1 µM | 91%
O=C(NC[C@@H]1[C@H]2CN(C(=O)OCc3cc(C(F)(F)F)cc(C(F)(F)F)c3)C[C@@H]12)c1ccc2[nH]nnc2c1 | cell-free assay, competition with immobilised ligand | 1 µM | 97%
O=C(NCCCN1CCOCC1)c1ccc(Nc2ncc(Cl)c(-c3ccc(Cl)s3)n2)cc1 | binding, competition with immobilised ligand | 1 µM | 86%
COc1ccc2cc(OCC3(C(=O)O)CN(C(=O)c4ccc(F)cc4)C3)ccc2c1 | cell-free assay, competition with immobilised ligand | 1 µM | 74%
COc1ccnn2ncc(-c3ccnc(N(C)C)n3)c12 | binding | 1 µM | 100%
CS(=O)(=O)c1cc(C2(NC(=O)c3cncc4c3cnn4-c3ccc(F)cc3)CC2)ccn1 | cell-free assay, competition with immobilised ligand | 1 µM | 100%
CCN1CCN(Cc2ccc(C(=O)Nc3ccc(C)c(Oc4ccc5c(c4)CC(=O)N5)c3)cc2C(F)(F)F)CC1 | binding, competition with immobilised ligand | 1 µM | 100%
C[C@@]1(Cc2ccc(C#N)cc2)C(=O)N(c2cc(Cl)cc(Cl)c2)c2ncc(C(=O)NC3(c4nc(C5CCC5)no4)CC3)n21 | cell-free assay, competition with immobilised ligand | 1 µM | 100%
O=C(NCC1CCOCC1)c1n[nH]cc1NC(=O)c1c(F)cccc1F | binding, competition with immobilised ligand | 1 µM | 100%
COc1cnc(Nc2cccc(S(N)(=O)=O)c2)nc1N1CCN(c2ccccc2)C(=O)C1 | binding, competition with immobilised ligand | 1 µM | 100%
C[C@H]1CCN(c2nccc(-c3cnn4ncccc34)n2)C1 | binding | 1 µM | 93%
C=CC(=O)N1CCC(C(=O)NCC(=O)N2CCN(c3nc(-c4cnc(N)nc4C(F)F)nc(N4CCOCC4)n3)CC2)CC1 | binding, competition with immobilised ligand | 1 µM | 87%
COc1ncc2cc3ccccc3nc2c1C#N | cell-free assay, competition with immobilised ligand | 5 µM | 100%
CC(=O)c1c(NS(C)(=O)=O)c2cc(-c3ccc(Cl)cc3)c(-c3ccc(Cl)cc3Cl)nc2n(C)c1=O | cell-free assay, competition with immobilised ligand | 1 µM | 100%
CN(c1nccc(-c2cnn3ncccc23)n1)C1CC1 | binding | 1 µM | 100%
CCC(=O)N[C@@H]1CC[C@H](C(=O)N(C)c2ccc(-c3nc4ccccc4o3)cc2)C1 | cell-free assay, competition with immobilised ligand | 1 µM | 99%
Cc1cnc(Nc2ccc(C(=O)N3CCC(N4CCCC4)CC3)cc2)nc1-c1cc2ccccc2s1 | binding, competition with immobilised ligand | 1 µM | 84%
Cc1cnn2ncc(-c3ccnc(N(C)C)n3)c2c1 | binding | 1 µM | 92%
O=C(c1ccc(Nc2ncc(Cl)c(-c3ccc(Cl)s3)n2)cc1)N1CCC(N2CCCC2)CC1 | binding, competition with immobilised ligand | 1 µM | 81%
CC1CCCN1c1nccc(-c2cnn3ncccc23)n1 (stereo not drawn) | binding | 1 µM | 100%
